Source: PubChem BioAssay
PKA-R1A act = PKA-R1A complex activation. activation, % at 11.4 µM. 340,000 tested, 0.083% active. PKA-R1A dissociation, Cy5-IP20 fluorescence polarization; scaled: DMSO 0%, 113 µM cGMP 100%. AID 504707. P00514+P68181;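 active means percent activation above the mean of all tested compounds plus 3 SD, cut at about 19% in these data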;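 further: higher means more PKAc released from R1A so a rise in polarization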
SR-BI uptake up = enhances SR-BI lipid uptake from DiI-HDL | AID 504775 | activation, % at 12.5 µM | CHO ldlA[mSR-BI] cells, DiI-HDL uptake fluorescence, 3 h; 100 = double the neutral-control signal | 320,000 tested, 0.096% active;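 active means mean replicate activation of at least 60% and every replicate at or above 60%; inconclusive means mean or all-replicate condition met, but not both; inactive means mean below 60% and not all replicates reaching 60%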
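Test system: SR-BI-overexpressing, LDLR-lacking CHO cells; Medium: Ham's F12 with 0.5% BSA, HEPES 25 mM, pH 7.4; Schedule: 3 h, 37 °C; Technique: bottom-read fluorescence, 550/595 nm.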
Vif imaging = HIV Vif inhibition; HEK293T cells, Vif self-association by quenched fluorescence, imaging, 24 h; inhibition, % at 7.49 µM; 340,000 tested, 0.35% active; AID 602346; in the data active means inhibition above about 50%, passing the limit was not always enough; inconclusive means no clear call, values can overlap the other calls; inactive means below about 31%
PKA-R2B act = activates the human PKA-R2B holoenzyme complex | PKA-R2B holoenzyme dissociation, Cy5-IP20 fluorescence polarization; R2B truncated from residue 108, S112A mutant; 0% DMSO only, 100% 113 µM cGMP | activation, % at 11.4 µM | 340,000 tested, 0.079% active;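 active means activation above a cutoff set at the mean over all compounds plus 3 SD, cut at about 18% in these data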;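 further: higher means more holoenzyme dissociation and a rise in polarization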
Target sequence (P31323 whole entry, looked up, other chains not shown, the tested form may be a part): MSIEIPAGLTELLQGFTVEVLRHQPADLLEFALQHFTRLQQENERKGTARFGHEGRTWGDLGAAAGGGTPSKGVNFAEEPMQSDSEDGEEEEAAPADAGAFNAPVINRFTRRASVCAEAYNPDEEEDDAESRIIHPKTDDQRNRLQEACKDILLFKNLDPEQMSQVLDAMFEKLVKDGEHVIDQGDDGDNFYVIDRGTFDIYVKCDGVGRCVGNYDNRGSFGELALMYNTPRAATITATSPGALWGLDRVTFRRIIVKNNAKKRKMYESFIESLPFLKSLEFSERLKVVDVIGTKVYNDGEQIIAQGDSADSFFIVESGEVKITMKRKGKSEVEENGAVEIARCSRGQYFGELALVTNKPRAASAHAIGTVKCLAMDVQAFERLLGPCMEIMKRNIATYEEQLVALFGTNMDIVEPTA
SR-BI DiI inh = mouse SR-BI HDL lipid transfer inhibition; inhibition, % at 12.5 µM; ldlA[mSR-BI] CHO cells, DiI-HDL uptake fluorescence, 3 h; 320,000 tested, 0.96% active;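 active means mean replicate inhibition of at least 70% and a set share of replicates each scoring 70 or more; inconclusive means meets just one of the two criteria; inactive means fails both criteria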
A number is an active result; . = inactive; ? = inconclusive; / = no result shown. In the library only some 1.4% were active in any assay of this set; here they are far more common.

SMILES	PKA-R1A act	SR-BI uptake up	Vif imaging	PKA-R2B act	SR-BI DiI inh
Cc1ccc(C(=O)O)cc1NS(=O)(=O)c1ccc2c(c1)oc(=O)n2C	.	.	.	.	.
CC(=O)c1cc(CC=C(C)C)c(O)c(CC=C(C)C)c1O	.	.	63.6	.	.
Cc1ccc(NS(=O)(=O)c2cc([N+](=O)[O-])ccc2NNC(=S)Nc2cc(C)ccc2C)c(C)c1	.	.	.	.	79
CC(C)Cn1cc(Cl)c(=O)n(CC(C)C)c1=O	.	.	.	.	.
CCC(C)C(=O)Nc1nc(C)c(-c2csc(Nc3cc(OC)ccc3OC)n2)s1 (centres undefined)	.	.	.	.	80.1
COc1ccc2c(c1)cc(C(=O)N/N=C/c1c(O)c(C(=O)O)cc3ccccc13)n2C	.	.	.	.	86.2
CCc1ccc(NC(=O)CC2C(=O)N(c3cccc(OC)c3)C(=O)N2CCOC)cc1 (centres undefined)	.	310	.	.	.
COc1ccc(C(=O)Nc2nnc(CCS(=O)(=O)c3ccc(C)cc3)s2)cc1	.	.	.	.	.
Cn1c(=O)[nH]c(=O)c2c1nc(N1CCCCC1)n2CC(O)COc1ccccc1 (centres undefined)	.	.	.	.	.
COCCN1C(=O)N(c2cccc(OC)c2)C(=O)C1CC(=O)Nc1ccc(Cl)cc1 (centres undefined)	.	.	.	.	.
CCN(CC)CCCN(C(=O)c1ccc(OC)cc1)c1nc(-c2ccc(OC)cc2)cs1	.	.	.	.	.
CCC(C)(C)n1nnnc1C(c1ccc(C)cc1)N1CCN(C(=O)c2ccco2)CC1 (centres undefined)	.	.	.	.	.
COc1cccc(C(=O)/C=C2\Sc3ccccc3N2C)c1	.	.	.	.	82.5
CCCc1cc(C(=O)Nc2cnn(Cc3ccc(F)cc3)c2)no1	.	/	.	.	/
CC(C)Nc1ccc(Nc2ccnc3cc4ccccc4cc23)cc1	.	.	.	.	77.1
Cc1cc(=O)oc(C)c1C(=O)Nc1ccc(N(C)C)cc1	.	.	.	.	.
COc1cccc(C(=O)NC(=S)Nc2ccccc2N2CCCC2)c1	.	.	.	.	85.0
COc1cccc(/C=N/NC(=O)c2ccc(N3CCCC3=O)cc2)c1	.	/	.	.	/
COc1cccc(NC(=O)COC(=O)Cc2ccc(Br)cc2)c1	.	.	.	.	.
COc1cccc(CC(NC(C)=O)C(=O)NC2CCN(C(=O)C3CCCCC3)CC2)c1OC (centres undefined)	.	/	.	.	/
COc1ccc(-c2cc(C(=O)NCC3CCCO3)c3cc(C)ccc3n2)cc1 (centres undefined)	.	.	.	.	72
Cc1ccc(OCc2cc(C(=O)N3CCCC(C)C3)no2)cn1 (centres undefined)	.	/	.	.	/
CCN(CC)c1ccc(/C=N/NC(=O)c2ccoc2C)c(O)c1	.	.	.	.	100.1
COc1cc(-c2noc(C)c2/C=C/c2ccc(C(=O)O)cc2)cc(OC)c1OC	.	.	.	.	.
COC(=O)c1ccccc1NS(C)(=O)=O	.	.	.	.	.
SMILES	PKA-R1A act	SR-BI uptake up	Vif imaging	PKA-R2B act	SR-BI DiI inh
O=[N+]([O-])c1ccc(O)c(/C=N/NC2=NS(=O)(=O)c3ccccc32)c1	.	.	.	.	88
O=[N+]([O-])c1cccc(N(CC2CO2)S(=O)(=O)c2ccccc2)c1 (centres undefined)	.	.	.	.	.
C/C(=N\NC(N)=S)c1ccc(Cl)s1	.	.	.	.	79.2
O=C(Nc1cccnc1)/C(N=Nc1c(Cl)cccc1Cl)=C(\O)c1ccccc1	.	.	.	.	.
N#CC1CC(c2ccc([N+](=O)[O-])cc2)=NN1c1ccc([N+](=O)[O-])cc1 (centres undefined)	.	.	89	.	.
O=C(NCc1ccccn1)C1CCN(S(=O)(=O)c2ccccc2F)CC1	.	.	.	.	.
COc1ccc(NS(=O)(=O)c2cccc(C(=O)N3CCN(Cc4cc(OC)ccc4OC)CC3)c2)cc1	.	.	.	.	74.5
COc1cccc(CNC(=O)CS(=O)(=O)Cc2nc(-c3ccc(C)cc3)oc2C)c1OC	.	.	.	.	.
COc1cc(N/N=C(\C)c2ccc(N)cc2)nc(-c2ccccc2)n1	.	.	.	.	79
Cc1ccc(C(=O)NC2CCCCCCC2)c(Cl)c1	.	.	.	.	.
COc1ccc(C2CCc3cc4c(cc3C2=NO)OCO4)cc1OC (centres undefined)	.	/	/	.	/
CC(S(=O)(=O)c1ccccc1)S(=O)(=O)c1ccccc1	.	/	.	.	/
CCC(=O)N1CCN(c2ccccc2NC(=S)NC(=O)c2cccc([N+](=O)[O-])c2)CC1	.	.	.	.	70.4
O=C(CCNS(=O)(=O)c1ccccc1)NNC(=O)C1COc2ccccc2O1 (centres undefined)	.	.	.	.	.
CC(C)(C)c1ccc(CC(=O)N2CCC2(C)C(=O)Nc2cnc3ccccc3c2)cc1 (centres undefined)	/	/	.	/	/
Cc1nc(C)c(C(=O)N(c2ccccc2F)C(C(=O)NCC2CCCO2)c2ccccc2)s1 (centres undefined)	.	.	.	.	.
Cc1cc(/C=N/NC(=O)c2ccc(CN3CCOCC3)cc2)c(C)n1-c1ccccc1	.	.	.	.	72.0
COc1ccccc1NC(=O)Nc1nc(CC(=O)N2CCN(c3ccc(F)cc3)CC2)cs1	.	.	.	.	76
Cc1nn(C)cc1CN(C)Cc1ccc(OCC(O)CN2CCCCC2)cc1 (centres undefined)	.	/	64	.	/
O=C(NCCc1cccc(Cl)c1)c1cccc(-n2cnnn2)c1	.	.	.	.	.
COc1ccc(CNC(=O)C2Cc3cc(S(=O)(=O)N4CCCC4)ccc3N2C(C)=O)c(OC)c1 (centres undefined)	.	.	.	.	.
CCC(=O)N1CCN(c2ccccc2NC(=O)c2ccc(-c3cccc([N+](=O)[O-])c3)o2)CC1	.	.	.	.	75.7
CCN(CC)c1ccc(/C=N/N=C(N)N)c(O)c1	.	/	64.6	.	/
CN(C)c1ncnc(N(C)C)c1[N+](=O)[O-]	.	.	.	.	.
CCOC(=O)c1c(C)[nH]c(C)c1S(=O)(=O)N1CCN(C(=O)c2ccco2)CC1	.	.	.	.	.
C/C(=N\Nc1cc(-c2ccccc2)nc(-c2ccccc2)n1)c1ccc(O)c(C)c1	.	.	.	.	94
CCC(C)C(=O)Nc1nc(C)c(-c2csc(Nc3cc(Cl)ccc3OC)n2)s1 (centres undefined)	.	.	.	.	71.7
Fc1cccc(-c2cc3nc4c(c(N5CCOCC5)n3n2)CCCC4)c1	.	.	.	.	72
O=C(N/N=C/c1ccc(Cl)cc1Cl)c1cccc(N2CCCC2=O)c1	.	.	.	.	84.8
N#C/C(=C(/O)CCl)c1nc(-c2ccccc2)cs1	.	/	/	.	/
